Bioassay records from PubChem.
OX1R antag-1: antagonists of human orexin 1 receptor (OX1R) | OX1R-expressing cells, FRET antagonist read-out | 330,000 tested, 1.8% active | inhibition, % at 6.6 µM | Orexin/Hypocretin receptor type 1 (Homo sapiens), O43613; in the data active means inhibition mostly above about 38%, no sharp cut-off; inactive means mostly below about 40%;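 further: 0% = agonist challenge alone and 100% = reference antagonist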
TAAR1 agonist: human TAAR1 agonists, primary screen, Fluo-8 calcium fluorescence, CHO RD-HGA16 cells; vehicle wells 0%, saturating PEA agonist 100%; Trace amine-associated receptor 1 (Homo sapiens), Q96RJ0; activation, % at 3 µM; 360,000 tested, 0.99% active;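 active means activation above the mean activation of all test compounds in the run plus 3 SD, cut at about 38% in these data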
Target sequence (Q96RJ0 whole entry, looked up): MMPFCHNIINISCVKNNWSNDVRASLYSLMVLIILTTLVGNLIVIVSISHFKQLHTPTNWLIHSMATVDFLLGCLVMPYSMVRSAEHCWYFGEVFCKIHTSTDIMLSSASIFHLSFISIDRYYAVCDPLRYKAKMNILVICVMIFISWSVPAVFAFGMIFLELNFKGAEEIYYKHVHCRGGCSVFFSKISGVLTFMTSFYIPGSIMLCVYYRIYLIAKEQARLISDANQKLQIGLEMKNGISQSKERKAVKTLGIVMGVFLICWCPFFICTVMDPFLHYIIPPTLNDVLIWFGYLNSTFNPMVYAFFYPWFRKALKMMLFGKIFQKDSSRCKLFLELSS
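Test system: RD-HGA16 (CHO) cells co-expressing Gα16 and hTAAR1; dosing: one-point dosing at 3 µM (nominal); timing: 17-24 h seeding, 75 min 37 °C dye, 30 min RT; signal: kinetic Fluo-8 calcium fluorescence; read-out basis: % activation relative to PEA EC100 response; controls: DMSO and PEA EC100; replicates: n 1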
OX1R antag-2: OX1R (HCRTR1) antagonists, primary screen, fluorescence, CHO/OX1R cells, Fluo-8 calcium, orexin A; Orexin/Hypocretin receptor type 1 (Homo sapiens), O43613; inhibition, % at 5 µM; Fluo-8 calcium fluorescence; 330,000 tested, 0.43% active; AID 434989, 2010;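 active means inhibition above its plate's threshold, mean inhibition of all tested compounds on the plate plus 3 SD, cut at about 37% in these data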;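 further: 0% = orexin A challenge wells and 100% = SB-334867-A antagonist wells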
TAAR1 antagonist: human TAAR1 antagonists, primary screen, Fluo-8 calcium fluorescence, CHO RD-HGA16 cells; antagonist; AID 624466, 2012; inhibition, % at 3 µM; 360,000 tested, 1.5% active;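 active means inhibition above a per-plate cutoff, the mean inhibition of test compounds on that plate plus 3 SD, cut at about 49% in these data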;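 further: 0% = DMSO plus EC80 beta-PEA response and 100% = DMSO alone without agonist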
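Material: RD-HGA16 CHO cells with stable hTAAR1 and Gα16; Dosing: single nominal final test compound concentration of 3 µM; Schedule: seeding 17-24 h prior, 75-min 37 °C, 30-min RT dye loading; Detection: kinetic Fluo-8 calcium fluorescence measurement; Measure: % inhibition from peak post-agonist over basal fluorescence ratio; Benchmarks: vehicle and agonist controls.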
GPR7 antag: GPR7 receptor antagonists, primary screen, cell-based, fluorescence, single concentration. Neuropeptides B/W receptor type 1 (Homo sapiens), P48145. GPR7-expressing cells, fluorescence antagonist assay. inhibition, % at 4.4 µM. 290,000 tested, 1.1% active. AID 1861, 2009; in the data active means inhibition above about 16%, passing the limit was not always enough;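 further: cells stimulated with the agonist NPW; 0% = agonist with vehicle and 100% = vehicle without agonist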
CHO parental Ca: ATP-evoked calcium signal inhibitors, parental CHO, primary screen, counter-screen for OX1R antagonist project, cell-based, fluorescence, Fluo-8 calcium dye; parental CHO-K1, ATP-induced calcium, Fluo-8 fluorescence; inhibition, % at 5.6 µM; 330,000 tested, 0.63% active;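 active means inhibition above that plate's mean sample inhibition plus 3 SD, cut at about 26% in these data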;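 further: 0% = ATP-challenged DMSO wells and 100% = DMSO wells without ATP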
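test system = CHO parental line | reagent = ATP stimulus | measured by = intracellular calcium via Fluo-8 no-wash fluorescent dye | control set = ATP and no-ATP DMSO wells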
Starred values were filed as active, the others as inactive; / = no result given. Shown are actives, neighbours in structure and some others; about 4.6% of the full set was active somewhere.

SMILES	OX1R antag-1	TAAR1 agonist	OX1R antag-2	TAAR1 antagonist	GPR7 antag	CHO parental Ca
CCNc1ccc(S(=O)(=O)N2CCOCC2)cc1NCC(=O)Nc1cccc(Br)c1	/	12.6	/	53.3*	/	/
COc1ccccc1C(=O)NC(=O)CSc1nncn1C	-5.3	4.9	0.7	-26.2	/	39.9*
Nc1ccc(Sc2ccccc2CC(=O)O)cc1	12.2	/	-13.1	/	-5.8	-6.4
Cc1ccccc1-c1cc(C(=O)N/N=C/c2cccnc2)c2ccccc2n1	/	0.4	/	0.1	-7.4	/
COc1ccc(CCNC(=O)COc2ccc(S(=O)(=O)N3CCOCC3)cc2)cc1	7.3	0.9	10.3	9.0	-2.5	-3.4
CCOC(=O)c1c(C)oc2c1c(C(c1ccccc1)N1CCOCC1)c(O)c1ccccc12 (centres undefined)	61.7*	16.9	-13.6	-9.0	-20.3	-24.2
COc1cc(Br)cc2cc(C(=O)OC3CCN(C)CC3)c(=O)oc12	49.3*	10.0	-15.2	-1.1	-13.1	11.2
Nc1c(N2CCCC2)cc(Cl)c2nonc12	39.6*	/	4.4	/	-10.0	3.7
COc1ccc(CCNC(=O)c2ccc(CNS(=O)(=O)c3ccc(C(C)(C)C)cc3)cc2)cc1OC	25.7	15.2	3.6	56.2*	-2.3	-5.1
O=C(NCc1ccccc1)C(c1cccs1)N(Cc1cccs1)C(=O)c1cnccn1 (centres undefined)	29.1	17.4	-12.1	49.6*	-8.2	-14.5
CC1CCN(C(=O)c2[nH]cnc2C(=O)N2CCN(C(=O)OC(C)(C)C)CC2)CC1	0.7	3.4	-8.9	17.4	/	1.4
c1csc(-c2cn3ccc4ccccc4c3n2)c1	74.5*	0.0	-4.3	20.1	-2.9	-13.0
O=C(C1=C[C@H](c2ccccc2)C[C@H](OCCCCO)O1)N1CCOCC1	9.8	1.4	-2.0	-7.1	-13.1	-9.4
CCOC(=O)c1ccc(NS(=O)(=O)c2cc(C)ccc2OC)cc1	8.9	7.4	-19.9	4.1	-6.3	24.3*
COc1ccc(-c2c[n+](CC(=O)OC3CC(C)CCC3C(C)C)c3n2CCC3)cc1 (centres undefined)	3.8	3.3	-10.9	0.7	41.6*	7.5
Cc1noc(C)c1COc1ccccc1C(=O)N(C)Cc1ccc(C(C)(C)C)cc1	12.4	24.4	47.6*	48.1	/	27.1
Cc1cccc2cc(C3CC(c4ccco4)=NN3S(=O)(=O)c3ccccc3)c(Cl)nc12 (centres undefined)	12.4	2.3	-34.4	-16.9	-16.7	-22.9
CC(C)(C)NC(=O)C(c1cccs1)N(C(=O)c1csnn1)c1ccccc1F (centres undefined)	22.9	8.6	-5.9	12.0	-8.1	-14.6
CCOC(=O)c1cnc2ccc(OCC)cc2c1NCCCN1CCOCC1	26.6	0.7	-11.8	-21.9	-5.8	-14.9
Cc1ccccc1-n1c(=O)c(C#N)cc2c(=O)n3ccccc3nc21	48.5*	7.6	-8.9	6.0	8.2	-11.9
Cc1ccc(C)c(N2CCN(C(=O)CCc3nc(-c4ccccc4C(F)(F)F)no3)CC2)c1	14.6	6.7	-8.9	68.3*	/	-7.0
CN(C)c1ccc(C(C(=O)NCc2ccccc2)N(Cc2cccnc2)C(=O)c2snc(C(N)=O)c2N)cc1 (centres undefined)	/	16.7	/	56.2*	-8.5	/
O=C(/C=C/c1c(Cl)cccc1Cl)NCCCn1ccnc1	-2.0	3.4	-22.8	-40.0	/	-11.0
Cc1ccc2c(c1)C1CN(C)CCC1N2Sc1ccccc1[N+](=O)[O-] (centres undefined)	1.2	40.2*	-21.0	-1.7	19.2	-9.2
O=C(CSc1nc2ncc(Br)cc2[nH]1)c1ccc([N+](=O)[O-])cc1	9.6	0.3	3.9	-1.7	-7.8	9.2
c1ccc(-c2nnc(-c3ccccc3)c(-c3c[nH]c4ccccc34)n2)cc1	31.9	5.7	-10.4	-0.4	18.8	0.8
